In the library only some 2.3% were active in any assay of this set; here they are far more common.
TDP2 absorb: blocks human TDP2 phosphodiesterase activity. O95551. recombinant TDP2, T5PNP hydrolysis, p-nitrophenol absorbance 415 nm. inhibition, % at 12.8 µM. 0.34% of 370,000 active;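 active = inhibition above the mean of all tested compounds plus 3 SD, set per campaign, cut at about 25% in these data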
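Assay system: Recombinant human TDP2 | Quantity: 120 nM TDP2 per well | Incubation: 2 h at 37 °C | Signal: Epi absorbance | Evaluation: Percent inhibition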
Apaf-1 inh: blocks human Apaf-1 apoptosome activity; inhibition, % at 20 µM; O14727; 0.71% of 330,000 active; reconstituted apoptosome caspase-3 activity, DEVD-Rh110 fluorescence; active = inhibition of at least 40% at 20 µM
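Material: reconstituted apoptosome with Apaf-1, cytochrome c, caspase-9, procaspase-3, dATP; medium: pH 7.5 Hepes buffer with CHAPS, BSA, DTT; also added: cytochrome c and DEVD-Rh110 substrate; timing: 30 min plus 50 min, RT; signal: Rh110 fluorescence intensity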
PAFAH1B2 FP inh: blocks human PAF acetylhydrolase 1b catalytic subunit 2. P68402. recombinant PAFAH1B2, FP-rhodamine activity probe, fluorescence polarization. 1.2% of 340,000 active. inhibition, % at 3.39 µM;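 active = inhibition above the mean of all tested compounds plus 3 SD, cut at about 24% in these data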
Target sequence (P68402 whole entry, looked up): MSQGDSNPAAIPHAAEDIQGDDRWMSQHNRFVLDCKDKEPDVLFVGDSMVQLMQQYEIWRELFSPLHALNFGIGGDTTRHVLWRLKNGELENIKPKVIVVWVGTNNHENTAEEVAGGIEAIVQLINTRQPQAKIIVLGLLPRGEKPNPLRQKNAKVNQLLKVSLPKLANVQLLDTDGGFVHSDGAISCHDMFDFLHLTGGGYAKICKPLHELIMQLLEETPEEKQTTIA
PAFAH2 FP inh: PAFAH2 (human) inhibition. Q99487. 0.99% of 340,000 active. AID 492956. recombinant PAFAH2, FP-rhodamine activity probe, fluorescence polarization. inhibition, % at 3.39 µM;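 active = inhibition above the mean over all tested compounds plus 3 SD, cut at about 30% in these data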;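 note: inhibitors block probe labeling of enzyme so polarization drops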
PAFAH1B3 FP inh: inhibitors of human PAFAH1B3; Q15102; recombinant PAFAH1B3, FP-rhodamine probe, fluorescence polarization; inhibition, % at 3.39 µM; 0.28% of 340,000 active;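 active = inhibition above the screen-wide average of all tested compounds plus 3 SD, cut at about 25% in these data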
Target sequence (Q15102 whole entry, looked up): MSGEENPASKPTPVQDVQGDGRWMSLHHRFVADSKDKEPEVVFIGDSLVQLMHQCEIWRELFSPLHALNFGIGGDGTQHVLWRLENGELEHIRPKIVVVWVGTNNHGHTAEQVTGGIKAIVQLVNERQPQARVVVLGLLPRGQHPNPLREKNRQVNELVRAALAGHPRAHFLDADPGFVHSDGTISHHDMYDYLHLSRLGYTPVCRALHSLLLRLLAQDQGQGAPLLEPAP
Numbers stand for hits; - = inactive; . = no result shown.

SMILES | TDP2 absorb | Apaf-1 inh | PAFAH1B2 FP inh | PAFAH2 FP inh | PAFAH1B3 FP inh
CC(C)(C)CCN1CCC[C@H](NC(=O)COc2ccc(F)c(Cl)c2)C1 | - | . | . | . | .
COc1ccc(Nc2nc(-c3cc4cccc(OC)c4oc3=O)cs2)cc1 | - | - | - | - | -
O=C(Nc1ccc(F)cc1Cl)C1CCCN1S(=O)(=O)c1cccc2cccnc12 (stereo not drawn) | - | . | . | . | .
N#Cc1c(N)nc2c(c1N)CC(=O)N2c1ccc(Cl)cc1 | . | - | 24.4 | - | -
CC12CCC(C1)C(C)(C)C2NS(=O)(=O)c1ccc(F)cc1 (stereo not drawn) | - | - | 25.9 | - | -
Cc1nnc(NC(=O)C23CC4CC(C)(CC(C)(C4)C2)C3)s1 | - | . | 26.3 | - | -
CCOc1cc(/C=C2\C(=O)N(c3ccc(C(N)=O)cc3)N=C2C)ccc1OC(=O)c1cccs1 | . | 93 | - | - | -
Cc1ccc(-n2c(Cc3cccs3)nnc2SCc2ccc(C#N)cc2)cc1 | - | . | . | . | .
O=S(=O)(O)c1cc(Cl)cc(N=Nc2ccc(O)cc2O)c1O | - | . | 42.4 | 34.7 | 25.6
N#CCSc1n[nH]c2nc3c(c(=O)n12)C1(CCCCC1)Cc1ccccc1-3 | - | - | 90.7 | 38.2 | -
O=C1C=CC2=C3c4cc(O)c(O)cc4CC3(O)COC2=C1O (stereo not drawn) | - | . | - | 85.0 | 35.9
COc1ccc(CNC(=O)C23CC4CC(CC(Br)(C4)C2)C3)cc1 | - | - | 25.9 | - | -
CCNC(=O)n1nccc1C(C)Oc1cccc(C(F)(F)F)c1 (stereo not drawn) | - | - | - | - | -
COc1cccc(-n2c(C)c3c(OC)cccc(=O)c3c2C)c1 | - | - | - | 43.1 | -
CC1CC(NC(=O)/C=C/C(=O)O)CC(C)(C)C1 (stereo not drawn) | - | - | 24 | - | -
CN(C(=O)c1cn(C)c2ccccc12)c1ccc(Oc2cccnc2)cc1 | - | . | . | . | .
CNC(=S)N/N=C/c1c(C(=O)OC)cnn1-c1ccc(Cl)cc1 | - | . | . | . | .
O=S(=O)(c1ccc(F)cc1)N1CCC2(CC1)OCCN2S(=O)(=O)c1cccs1 | - | - | 28 | - | -
COc1ccccc1/C=C/C(=O)OCC(=O)NNC(=O)c1ccccc1 | - | - | - | - | -
Cc1ccc(CN2C(=O)N/C(=C\c3ccc(-c4ccc(C(=O)O)cc4C)o3)C2=O)cc1 | - | - | - | - | -
Cc1cc2c(s1)c1cnn(Cc3c(Cl)ccc(C)c3F)c(=O)c1n2C | - | . | . | . | .
Cc1cc(C(=O)N/N=C/c2ccc(-c3cccc(Cl)c3Cl)o2)n[nH]1 | - | - | - | - | -
Cc1cccc(/N=C/c2nc(-c3ccccc3Br)oc2O)n1 | - | - | - | 66 | -
O=C(O)/C=C\C(=O)Nc1ccc(N2CCN(c3ccc(Cl)cc3)CC2)cc1 | - | - | 25 | - | -
O=C1NN(c2cccc(Br)c2)C(=O)/C1=C/c1ccc(-c2cc([N+](=O)[O-])ccc2O)o1 | . | - | - | 47.3 | 31.4
SMILES | TDP2 absorb | Apaf-1 inh | PAFAH1B2 FP inh | PAFAH2 FP inh | PAFAH1B3 FP inh
CCOc1ccc(CCNC(=O)c2ccc3[nH]ccc3c2)cc1OCC | - | . | . | . | .
C=CC(=O)NC1CCCCN(C)C1=O (stereo not drawn) | - | . | . | . | .
Cc1ccc(S(=O)(=O)N2CCN(c3ccc([N+](=O)[O-])c4cccnc34)CC2)cc1 | - | 47 | - | - | -
Cc1cccc(Cn2cc(COC(=O)N(C)Cc3ccccc3)nn2)c1 | - | . | . | . | .
NC(=O)c1sc2nc3c(c(-c4ccco4)c2c1N)CCCC3 | - | - | - | - | -
CCCC(=O)Nc1sc(-c2ccccc2)c(-c2ccccc2)c1C(=O)O | - | - | 42 | - | -
Cc1ccc(S(=O)(=O)Oc2cccc(/C=N/n3cnnc3)c2)cc1 | - | - | 24 | - | -
COCCN(C(=S)Nc1ccc(C)cc1C)C(C)c1cccs1 (stereo not drawn) | - | - | - | - | -
CCN1C(=NCCc2ccc([N+](=O)[O-])cc2)N[C@@H](c2ccccc2)[C@H](C(=O)OC)[C@H]1C | - | - | - | - | -
O=c1[nH]c2ccc(S(=O)(=O)Nc3ccc(Cl)cc3)cc2o1 | - | - | 54 | - | -
COc1ccc(NC(=O)COC(=O)C23CC4CC(CC(NC(C)=O)(C4)C2)C3)cc1S(=O)(=O)N1CCOCC1 | - | - | - | - | -
CN=C1S/C(=C/c2cc(C)n(Cc3ccccc3)c2C)C(=O)N1C | - | . | . | . | .
CC(=O)Nc1ccc(C=NNc2ccc(S(=O)(=O)Nc3ccccc3C(=O)O)cc2[N+](=O)[O-])cc1 | - | - | 25.7 | - | 26.7
CN(C(=O)COC(=O)c1cccnc1Cl)C1CCCCC1 | - | - | - | - | -
COc1cccc(/C=C2\CC3(OC(=O)c4cccc(F)c4)CCCN2C3)c1 (stereo not drawn) | - | . | . | . | .
O=C(COC(=O)Cc1ccc(Br)cc1)NC1CCCCCC1 | - | - | 27.3 | - | -
COc1ccc(OC)c(S(=O)(=O)N2CCCCC2C(=O)N2CCCN(C)CC2)c1 (stereo not drawn) | - | . | . | . | .
O=c1oc(-c2ccccc2)cc(Cl)c1Cl | 26.8 | - | - | - | -
Cc1cccc(C(=O)O/N=C(/c2ccccc2)c2ccncc2)c1 | - | - | 38.3 | - | -
COC(=O)C1=C(C)N(Cc2cccc(C(F)(F)F)c2)C(=NCc2cc(OC)c(OC)c(OC)c2)NC1c1cccc(C(F)(F)F)c1 (stereo not drawn) | - | . | . | . | .
Cc1cc(=O)oc2c3c(cc(OCC(=O)NC(Cc4ccc(Cl)cc4)C(=O)O)c12)OC(C)(C)CC3 (stereo not drawn) | - | - | 58 | 33 | -
COc1ccccc1C(=O)n1ccc2ccc(-c3ccc4ccn(Cc5ccccc5)c4c3)cc21 | - | . | . | . | .
CCOc1ccc(C2OC34CCCCC3C(C#N)(C#N)C2(C#N)C(=N)O4)cc1OC (stereo not drawn) | . | - | 37 | 46 | 43
CN(c1cccc(NC(=O)CSc2ccc(Cl)cc2)c1)S(C)(=O)=O | - | - | 49 | - | -
N/C(=N\OC(=O)CCC1CCCCC1)c1cccc([N+](=O)[O-])c1 | . | - | 40 | - | -
O=C(CCCC(=O)N/N=C\c1ccccn1)N/N=C\c1ccccn1 | - | - | - | - | -
